Measured values from publication PMC7227796 (ACS chemical neuroscience, 2020).
Structures can show the parent of a compound that is named as a salt.

Legend:
native AMPA receptors = experiment: Radioligand binding at native AMPA receptors; settings: rat synaptosomes, [3H]AMPA; for IC50: read-out: AMPA IC50, native iGluRs (synaptosomes)
How it was run: (§1)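 Rat cortical synaptosomal membranes were labelled with 5 nM [3H]AMPA (AMPA), 5 nM [3H]KA (KA) or [3H]CGP39653 (NMDA). Test compound was run at 12–16 concentrations in triplicate, with three to six independent experiments. Cpm were fitted by nonlinear regression. Values are reported as pIC50 for AMPA and KA and as pKi for NMDA, each as mean with SEM.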

native KA receptors [1] = experiment: Radioligand binding at native KA receptors; settings: rat synaptosomes, [3H]KA
How it was run: as §1

native NMDA receptors = experiment: Radioligand binding at native NMDA receptors; set-up: species or system rat; settings: for NMDA pKi with SEM (in brackets) / Ki: rat synaptosomes, [3H]CGP-39653; for Ki: read-out: NMDA Ki, native iGluRs (synaptosomes)
How it was run: as §1

GluA1 = GluA1 (Rattus norvegicus, UniProt P19490); experiment: Radioligand binding at recombinant homomeric GluA1
How it was run: (§2)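 Membranes from sf9 cells expressing rat homomeric GluA1 or GluA2 were incubated with [3H]-(S)-AMPA and test compound for 2 h at 4 °C. Buffer was 50 mM Tris-HCl, 0.1 M KSCN, 2.5 mM CaCl2, pH 7.2. Samples were filtered on GF/C, washed twice with ice-cold buffer and counted by scintillation. Competition curves used 12–16 concentrations in triplicate. Ki came from a one-site fit and nH from a four-parameter logistic fit.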

GluA2 = GluA2 (Rattus norvegicus, UniProt P19491); experiment: Radioligand binding at recombinant homomeric GluA2
How it was run: as §2

GluK1 = GluK1 (Rattus norvegicus, UniProt P22756); experiment: Radioligand binding at recombinant homomeric GluK1
How it was run: (§3)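 Membranes from sf9 cells expressing rat homomeric GluK1, GluK2 or GluK3 were incubated in 50 mM Tris-HCl, pH 7.1, for 2 h at 4 °C. Radioligand was [3H]-(S)-NF608 for GluK1 and [3H]kainic acid for GluK2 and GluK3. Samples were filtered on GF/B, washed twice with ice-cold buffer, dried for 1 h at 70 °C and counted by scintillation. Ki came from 12–16-point triplicate curves. Single-point % specific binding is mean ± SD of three experiments, at 10 μM test compound where stated.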

GluK2 = GluK2 (Rattus norvegicus, UniProt P42260); experiment: Radioligand binding at recombinant homomeric GluK2
How it was run: as §3

GluK3 = GluK3 (Rattus norvegicus, UniProt P42264); experiment: Radioligand binding at recombinant homomeric GluK3
How it was run: as §3

[2] = molecular target: GluN1/GluN2A NMDA receptor (Rattus norvegicus, UniProt P35439+Q00959); experiment: Two-electrode voltage-clamp recordings, Xenopus oocytes expressing GluN1/GluN2A; assay type: cell-based
How it was run: (§4)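 Xenopus oocytes were injected with rat GluN1-1a and GluN2A, 2B, 2C or 2D cRNA at a 1:2 ratio. Two-electrode voltage clamp was run 2–6 days later at room temperature and −40 mV. Bath was 90 NaCl, 1 KCl, 10 HEPES, 0.5 BaCl2, 0.01 EDTA (mM), pH 7.4. Currents were evoked by 1 μM glutamate plus 100 μM glycine, with test compound gravity-perfused. Hill fits gave IC50 per oocyte (5–6 oocytes). Ki was derived by Cheng-Prusoff using earlier glutamate EC50 values.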

[3] = molecular target: GluN1/GluN2B NMDA receptor (Rattus norvegicus, UniProt P35439+Q00960); experiment: Two-electrode voltage-clamp recordings, Xenopus oocytes expressing GluN1/GluN2B; assay type: cell-based
How it was run: as §4

[4] = molecular target: GluN1/GluN2C NMDA receptor (Rattus norvegicus, UniProt P35439+Q00961); experiment: Two-electrode voltage-clamp recordings, Xenopus oocytes expressing GluN1/GluN2C; assay type: cell-based
How it was run: as §4

[5] = molecular target: GluN1/GluN2D NMDA receptor (Rattus norvegicus, UniProt P35439+Q62645); experiment: Two-electrode voltage-clamp recordings, Xenopus oocytes expressing GluN1/GluN2D; assay type: cell-based
How it was run: as §4

native KA receptors [6] = settings: rat synaptosomes, [3H]KA; earlier work, ref [36],[38],[39]; cited from earlier work
[7] = molecular target: GluN1/GluN2A NMDA receptor (Rattus norvegicus, UniProt Q00959); experiment: Two-electrode voltage-clamp recordings, Xenopus oocytes expressing GluN1/GluN2A; assay type: cell-based; settings: two-electrode voltage-clamp
How it was run: as §4

Chain of GluN1/GluN2D NMDA receptor (Q62645 28-1323, other chains not shown): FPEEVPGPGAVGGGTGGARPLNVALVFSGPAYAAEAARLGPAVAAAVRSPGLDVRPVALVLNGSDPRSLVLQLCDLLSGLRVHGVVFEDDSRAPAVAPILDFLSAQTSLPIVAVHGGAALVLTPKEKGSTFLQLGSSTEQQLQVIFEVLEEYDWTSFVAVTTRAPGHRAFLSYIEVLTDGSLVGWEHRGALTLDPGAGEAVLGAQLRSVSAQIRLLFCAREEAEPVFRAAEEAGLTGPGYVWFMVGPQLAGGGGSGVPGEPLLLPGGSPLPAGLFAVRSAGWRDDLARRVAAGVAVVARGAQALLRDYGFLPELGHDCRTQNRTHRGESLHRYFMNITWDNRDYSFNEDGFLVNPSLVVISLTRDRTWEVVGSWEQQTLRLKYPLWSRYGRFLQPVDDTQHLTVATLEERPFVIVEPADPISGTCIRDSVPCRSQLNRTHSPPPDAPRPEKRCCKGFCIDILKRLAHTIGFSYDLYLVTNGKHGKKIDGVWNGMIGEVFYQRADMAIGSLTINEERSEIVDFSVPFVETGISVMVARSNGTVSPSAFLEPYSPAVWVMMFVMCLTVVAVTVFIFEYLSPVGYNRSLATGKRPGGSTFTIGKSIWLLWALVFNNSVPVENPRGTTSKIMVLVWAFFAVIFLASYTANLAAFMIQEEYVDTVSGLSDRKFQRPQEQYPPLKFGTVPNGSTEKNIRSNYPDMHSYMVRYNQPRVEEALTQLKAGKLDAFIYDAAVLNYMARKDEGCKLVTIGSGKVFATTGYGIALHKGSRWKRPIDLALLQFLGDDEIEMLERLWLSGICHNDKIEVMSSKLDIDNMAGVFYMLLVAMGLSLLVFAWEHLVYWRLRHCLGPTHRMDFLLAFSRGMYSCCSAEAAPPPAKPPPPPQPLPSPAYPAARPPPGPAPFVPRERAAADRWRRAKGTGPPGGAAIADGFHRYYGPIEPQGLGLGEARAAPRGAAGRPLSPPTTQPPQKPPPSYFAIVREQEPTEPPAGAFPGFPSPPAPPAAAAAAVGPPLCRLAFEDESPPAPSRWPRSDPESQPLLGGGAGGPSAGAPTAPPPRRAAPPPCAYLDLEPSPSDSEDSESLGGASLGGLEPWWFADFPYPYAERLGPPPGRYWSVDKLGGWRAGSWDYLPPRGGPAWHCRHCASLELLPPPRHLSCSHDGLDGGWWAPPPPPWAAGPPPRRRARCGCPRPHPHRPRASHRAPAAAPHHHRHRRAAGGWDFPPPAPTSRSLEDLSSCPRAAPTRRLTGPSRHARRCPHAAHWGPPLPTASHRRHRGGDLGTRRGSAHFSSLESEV
Chain of GluK3 (P42264 32-919): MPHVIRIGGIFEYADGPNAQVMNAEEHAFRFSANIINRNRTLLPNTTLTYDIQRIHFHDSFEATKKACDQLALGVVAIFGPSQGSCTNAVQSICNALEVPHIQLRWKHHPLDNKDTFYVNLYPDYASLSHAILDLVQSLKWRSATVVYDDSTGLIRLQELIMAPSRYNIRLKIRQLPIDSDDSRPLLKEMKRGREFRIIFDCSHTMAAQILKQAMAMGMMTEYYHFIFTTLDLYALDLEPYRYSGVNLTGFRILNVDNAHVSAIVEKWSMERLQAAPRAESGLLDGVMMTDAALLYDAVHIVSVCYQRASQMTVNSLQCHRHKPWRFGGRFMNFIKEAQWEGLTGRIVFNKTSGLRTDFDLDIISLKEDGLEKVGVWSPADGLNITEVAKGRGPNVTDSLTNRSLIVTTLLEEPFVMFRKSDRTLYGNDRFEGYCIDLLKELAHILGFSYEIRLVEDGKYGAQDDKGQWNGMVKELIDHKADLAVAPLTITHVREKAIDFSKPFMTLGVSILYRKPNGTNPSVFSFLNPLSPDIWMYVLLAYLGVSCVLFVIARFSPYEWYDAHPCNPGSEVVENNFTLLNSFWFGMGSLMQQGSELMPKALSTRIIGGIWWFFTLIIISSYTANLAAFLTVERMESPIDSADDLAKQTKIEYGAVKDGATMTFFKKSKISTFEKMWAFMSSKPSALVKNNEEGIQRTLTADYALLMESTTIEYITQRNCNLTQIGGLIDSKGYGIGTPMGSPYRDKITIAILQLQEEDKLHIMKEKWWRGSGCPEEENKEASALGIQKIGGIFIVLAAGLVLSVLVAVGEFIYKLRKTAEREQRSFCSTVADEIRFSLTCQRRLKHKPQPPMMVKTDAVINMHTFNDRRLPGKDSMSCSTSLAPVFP
Chain of GluN1/GluN2B NMDA receptor (Q00960 27-1482, other chains not shown): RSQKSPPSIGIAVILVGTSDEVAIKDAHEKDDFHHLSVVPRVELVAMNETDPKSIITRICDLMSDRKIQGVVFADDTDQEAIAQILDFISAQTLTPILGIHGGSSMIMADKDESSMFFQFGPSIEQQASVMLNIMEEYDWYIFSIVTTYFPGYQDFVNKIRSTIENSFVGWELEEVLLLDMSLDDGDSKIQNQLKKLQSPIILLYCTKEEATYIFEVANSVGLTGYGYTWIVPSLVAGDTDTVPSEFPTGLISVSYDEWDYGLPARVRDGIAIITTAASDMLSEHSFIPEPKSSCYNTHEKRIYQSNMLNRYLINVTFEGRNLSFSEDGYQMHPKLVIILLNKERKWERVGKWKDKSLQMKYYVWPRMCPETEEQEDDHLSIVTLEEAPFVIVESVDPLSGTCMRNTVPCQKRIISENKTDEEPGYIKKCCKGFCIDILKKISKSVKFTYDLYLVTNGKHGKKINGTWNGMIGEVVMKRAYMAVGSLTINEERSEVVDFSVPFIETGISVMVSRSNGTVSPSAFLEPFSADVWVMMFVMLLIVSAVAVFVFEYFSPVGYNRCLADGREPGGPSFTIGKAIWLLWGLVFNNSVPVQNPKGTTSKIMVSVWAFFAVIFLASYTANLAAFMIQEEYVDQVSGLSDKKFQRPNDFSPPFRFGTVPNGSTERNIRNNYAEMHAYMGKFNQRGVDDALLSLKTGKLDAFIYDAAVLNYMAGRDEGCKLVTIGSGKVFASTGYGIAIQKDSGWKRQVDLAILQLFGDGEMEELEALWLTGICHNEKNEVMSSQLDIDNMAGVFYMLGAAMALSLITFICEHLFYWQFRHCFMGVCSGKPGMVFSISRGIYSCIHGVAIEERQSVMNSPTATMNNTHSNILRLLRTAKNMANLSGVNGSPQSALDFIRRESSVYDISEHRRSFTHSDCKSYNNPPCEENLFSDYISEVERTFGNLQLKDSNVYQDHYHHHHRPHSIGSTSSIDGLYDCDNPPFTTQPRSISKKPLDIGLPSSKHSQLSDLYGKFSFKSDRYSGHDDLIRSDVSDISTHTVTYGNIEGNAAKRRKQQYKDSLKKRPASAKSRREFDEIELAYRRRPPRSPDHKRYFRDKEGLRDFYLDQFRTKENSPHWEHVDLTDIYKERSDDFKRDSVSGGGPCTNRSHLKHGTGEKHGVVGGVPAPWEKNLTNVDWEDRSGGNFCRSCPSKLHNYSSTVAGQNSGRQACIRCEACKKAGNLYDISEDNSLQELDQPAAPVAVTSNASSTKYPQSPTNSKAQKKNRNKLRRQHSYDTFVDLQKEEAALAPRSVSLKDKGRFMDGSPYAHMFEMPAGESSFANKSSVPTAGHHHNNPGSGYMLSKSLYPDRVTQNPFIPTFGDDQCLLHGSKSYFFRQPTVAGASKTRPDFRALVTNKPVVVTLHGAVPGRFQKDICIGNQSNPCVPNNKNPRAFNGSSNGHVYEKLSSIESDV
Chain of GluK2 (P42260 32-908): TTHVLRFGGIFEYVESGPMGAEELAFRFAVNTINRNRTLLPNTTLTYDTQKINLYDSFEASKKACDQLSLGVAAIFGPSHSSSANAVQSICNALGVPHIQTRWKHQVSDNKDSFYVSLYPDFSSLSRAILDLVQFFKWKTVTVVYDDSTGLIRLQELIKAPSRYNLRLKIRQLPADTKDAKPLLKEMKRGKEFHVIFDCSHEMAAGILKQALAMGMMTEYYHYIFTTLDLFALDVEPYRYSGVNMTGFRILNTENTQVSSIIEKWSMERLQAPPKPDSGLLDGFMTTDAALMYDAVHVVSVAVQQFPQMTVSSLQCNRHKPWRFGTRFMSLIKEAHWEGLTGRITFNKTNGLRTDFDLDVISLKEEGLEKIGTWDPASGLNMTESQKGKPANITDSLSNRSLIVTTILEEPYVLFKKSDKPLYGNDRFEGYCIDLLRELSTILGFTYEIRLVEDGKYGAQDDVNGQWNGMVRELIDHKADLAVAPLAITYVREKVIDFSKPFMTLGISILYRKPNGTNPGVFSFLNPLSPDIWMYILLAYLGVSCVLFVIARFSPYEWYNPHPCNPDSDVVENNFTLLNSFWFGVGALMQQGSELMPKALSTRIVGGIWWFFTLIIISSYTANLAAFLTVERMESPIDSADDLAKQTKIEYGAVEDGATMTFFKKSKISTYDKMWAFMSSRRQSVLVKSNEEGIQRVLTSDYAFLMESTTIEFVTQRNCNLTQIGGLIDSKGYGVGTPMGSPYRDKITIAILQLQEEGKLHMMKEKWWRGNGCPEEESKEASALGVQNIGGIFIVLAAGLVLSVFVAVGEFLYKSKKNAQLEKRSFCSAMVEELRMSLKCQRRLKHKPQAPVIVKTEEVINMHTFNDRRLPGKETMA

Row | IC50 [2] | IC50 [3] | IC50 [4] | IC50 [5] | SMILES | AMPA pIC50 with SEM (in brackets) (native AMPA receptors) | IC50 (native AMPA receptors) | KA IC50, native iGluRs (synaptosomes) (native KA receptors [1]) | KA pIC50 with SEM (in brackets) (native KA receptors [1]) | NMDA pKi with SEM (in brackets) (native NMDA receptors) | Ki (native NMDA receptors) | Ki (GluA1) | Ki (GluA2) | Ki (GluK1) | Ki (GluK2) | Ki (GluK3) | KA (IC50), native iGluRs (native KA receptors [6]) | selectivity for GluN1/2A over GluN1/2B and GluN1/2C [7] | selectivity for GluN1/2A over GluN1/2D [7] | increase in affinity for native NMDA receptors (native NMDA receptors; compared to 4a) | selectivity/preference for NMDA receptors over AMPA and KA receptors (native NMDA receptors; native receptors)
1 | – | – | – | – | Cl.O=C(O)c1cc(-c2cccnc2)cc([C@H]2CCN[C@@H]2C(=O)O)c1 [5f, (2S,3R)-3-(3-Carboxy-5-(pyridin-3-yl)phenyl)pyrrolidine-2-carboxylic acid hydrochloride] | 4.57±0.13 | 29 µM | 23 µM | 4.65±0.03 | 5.51±0.02 | 3.1 µM | 15 µM | 40 µM | 25 ± 1.2 µM | > 100 µM | 5.9 ± 0.62 µM | – | – | – | – | –
2 | 11.8 ± 0.23 µM | 34.5 ± 0.97 µM | 91.2 ± 2.6 µM | > 100 µM | Cl.O=C(O)c1cccc([C@H]2CCN[C@@H]2C(=O)O)c1 [4a, (2S,3R)-3-(3-Carboxyphenyl)pyrrolidine-2-carboxylic acid hydrochloride] | – | – | – | – | – | – | – | – | – | – | – | 22 µM | – | – | – | –
3 | – | – | – | – | Cl.O=C(O)c1cc([C@H]2CCN[C@@H]2C(=O)O)ccc1Br [4f, (2S,3R)-3-(4-Bromo-3-carboxyphenyl)pyrrolidine-2-carboxylic acid hydrochloride] | – | – | – | – | – | – | – | – | – | – | – | >100 µM | – | – | – | –
4 | – | – | – | – | Cl.O=C(O)c1cc(-c2ccncc2)cc([C@H]2CCN[C@@H]2C(=O)O)c1 [5g, (2S,3R)-3-(3-Carboxy-5-(pyridin-4-yl)phenyl)pyrrolidine-2-carboxylic acid hydrochloride] | – | 27 µM | 25 µM | 4.61±0.05 | 5.76±0.01 | 1.7 µM | 12 µM | 33 µM | 22 ± 2.3 µM | > 100 µM | 6.5 ± 0.92 µM | – | – | – | – | –
5 | – | – | – | – | Cl.O=C(O)c1cc(-c2cnc(O)nc2)cc([C@H]2CCN[C@@H]2C(=O)O)c1 [5i, (2S,3R)-3-(3-Carboxy-5-(2-hydroxypyrimidin-5-yl)phenyl)pyrrolidine-2-carboxylic acid hydrochloride] | 4.92±0.13 | 13 µM | >100 µM | – | 5.39±0.03 | 4.1 µM | 10 µM | 56 µM | 76 ± 1.8 µM | > 100 µM | 16 ± 0.98 µM | – | – | – | – | –
6 | – | – | – | – | Cl.O=C(O)c1cc(-c2cncnc2)cc([C@H]2CCN[C@@H]2C(=O)O)c1 [5h, (2S,3R)-3-(3-Carboxy-5-(pyrimidin-5-yl)phenyl)pyrrolidine-2-carboxylic acid hydrochloride] | 4.30±0.13 | 59 µM | >100 µM | – | 4.98±0.01 | 10 µM | 22.7 µM | 82.9 µM | 100 µM | 100 µM | 13 ± 0.17 µM | – | – | – | – | –
7 | 0.75 ± 0.03 µM | 4.24 ± 0.13 µM | 5.17 ± 0.12 µM | 24.3 ± 1.46 µM | O=C(O)c1ccc([C@H]2CCN[C@@H]2C(=O)O)cc1C(=O)O [4h, 4-((2S,3R)-2-Carboxypyrrolidin-3-yl)phthalic acid tri sodium salt] | – | > 100 µM | >100 µM | – | 5.88 ± 0.06 | 1.3 µM | – | – | > 100 µM | > 100 µM | > 100 µM | – | 6 to 10 fold | 32 to 34 fold | – | –
8 | – | – | – | – | Cl.O=C(O)c1cc(-c2ccccn2)cc([C@H]2CCN[C@@H]2C(=O)O)c1 [5e, (2S,3R)-3-(3-Carboxy-5-(pyridin-2-yl)phenyl)pyrrolidine-2-carboxylic acid hydrochloride] | 4.40±0.05 | 40 µM | 20 µM | 4.71±0.05 | 5.42±0.01 | 3.8 µM | 19 µM | 55 µM | 20 ± 1.8 µM | > 100 µM | 6.4 ± 0.41 µM | – | – | – | – | –

Row | SMILES | IC50 [2] | IC50 [3] | IC50 [4] | IC50 [5] | AMPA pIC50 with SEM (in brackets) (native AMPA receptors) | IC50 (native AMPA receptors) | KA IC50, native iGluRs (synaptosomes) (native KA receptors [1]) | KA pIC50 with SEM (in brackets) (native KA receptors [1]) | NMDA pKi with SEM (in brackets) (native NMDA receptors) | Ki (native NMDA receptors) | Ki (GluA1) | Ki (GluA2) | Ki (GluK1) | Ki (GluK2) | Ki (GluK3) | KA (IC50), native iGluRs (native KA receptors [6]) | selectivity for GluN1/2A over GluN1/2B and GluN1/2C [7] | selectivity for GluN1/2A over GluN1/2D [7] | increase in affinity for native NMDA receptors (native NMDA receptors; compared to 4a) | selectivity/preference for NMDA receptors over AMPA and KA receptors (native NMDA receptors; native receptors)
9 | Cl.O=C(O)c1cc(C(=O)O)cc([C@H]2CCN[C@@H]2C(=O)O)c1 [5c, 5-((2S,3R)-2-Carboxypyrrolidin-3-yl)isophthalic acid hydrochloride] | 0.63 ± 0.01 µM | 4.37 ± 0.17 µM | 6.27 ± 0.13 µM | 21.2 ± 0.37 µM | 4.45 ± 0.04 | 36 µM | 63 µM | 4.21 ± 0.05 | 6.32 ± 0.03 | 0.48 µM | – | – | 12.5 ± 1.7 µM | > 100 µM | 15.7 ± 3.1 µM | – | 6 to 10 fold | 32 to 34 fold | 9 fold | 75 fold
